This passage reports ΔTm results from ChEMBL document CHEMBL1944596, “7,8-dichloro-1-oxo-β-carbolines as a versatile scaffold for the development of potent and selective kinase inhibitors with unusual binding modes” (J Med Chem, 2012).

Test [1] addresses T1, Dual specificity tyrosine-phosphorylation-regulated kinase 2 (Homo sapiens) (UniProt Q92630).
T1 sequence (whole entry): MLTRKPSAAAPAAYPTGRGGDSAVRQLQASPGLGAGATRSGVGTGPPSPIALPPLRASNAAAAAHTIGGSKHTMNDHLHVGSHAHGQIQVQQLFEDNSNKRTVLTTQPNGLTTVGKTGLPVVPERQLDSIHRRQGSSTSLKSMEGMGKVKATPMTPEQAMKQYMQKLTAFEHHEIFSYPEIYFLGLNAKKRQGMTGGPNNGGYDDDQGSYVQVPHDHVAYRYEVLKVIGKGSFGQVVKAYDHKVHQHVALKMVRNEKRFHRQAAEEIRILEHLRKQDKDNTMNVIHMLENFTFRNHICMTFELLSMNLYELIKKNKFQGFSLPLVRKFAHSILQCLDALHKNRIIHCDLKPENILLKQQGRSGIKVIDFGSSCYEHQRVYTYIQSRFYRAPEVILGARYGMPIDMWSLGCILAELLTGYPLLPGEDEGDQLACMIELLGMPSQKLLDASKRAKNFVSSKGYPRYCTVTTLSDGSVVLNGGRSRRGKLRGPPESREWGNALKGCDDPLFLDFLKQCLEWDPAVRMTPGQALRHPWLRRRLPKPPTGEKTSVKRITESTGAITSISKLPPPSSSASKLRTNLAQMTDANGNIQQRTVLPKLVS
Put plainly: Binding affinity to DYRK2 assessed as change in thermal denaturation at 10 uM by thermal stability shift assay. In a few lines: (§1)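 Each compound was screened across a kinase panel by thermal stability shift assay. The read-out was the shift in protein melting temperature (ΔTm, in °C) relative to the unliganded kinase. A ΔTm of 4.0 °C served as the hit cutoff.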

Test [2] concerns the target Glycogen synthase kinase-3 beta (Homo sapiens) (UniProt P49841). Put plainly: Binding affinity to GSK3-beta assessed as change in thermal denaturation at 10 uM by thermal stability shift assay. Put shortly: as §1
Test [3] deals with T2, Myosin light chain kinase family member 4 (Homo sapiens) (UniProt Q86YV6).
T2 sequence (whole entry): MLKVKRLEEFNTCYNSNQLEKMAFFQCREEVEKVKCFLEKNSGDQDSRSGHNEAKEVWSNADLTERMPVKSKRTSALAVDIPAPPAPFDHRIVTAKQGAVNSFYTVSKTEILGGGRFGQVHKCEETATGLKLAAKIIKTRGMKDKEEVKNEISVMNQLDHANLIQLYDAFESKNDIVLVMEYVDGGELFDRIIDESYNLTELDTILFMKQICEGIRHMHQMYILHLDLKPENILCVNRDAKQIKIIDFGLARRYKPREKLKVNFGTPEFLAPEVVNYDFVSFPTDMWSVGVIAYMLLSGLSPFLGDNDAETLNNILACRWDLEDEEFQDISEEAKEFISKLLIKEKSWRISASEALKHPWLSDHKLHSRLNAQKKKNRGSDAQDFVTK
Put plainly: Binding affinity to SGK085 assessed as change in thermal denaturation at 10 uM by thermal stability shift assay. Put shortly: as §1

Test [4] deals with Serine/threonine-protein kinase pim-1 (Homo sapiens, UniProt P11309). The test can be described thus: Binding affinity to PIM1 assessed as change in thermal denaturation at 10 uM by thermal stability shift assay. Put shortly: as §1
For test [5], the target named is Serine/threonine-protein kinase pim-2 (Homo sapiens, UniProt Q9P1W9). The test can be described thus: Binding affinity to PIM2 assessed as change in thermal denaturation at 10 uM by thermal stability shift assay. In a few lines: as §1
The target of test [6] is Serine/threonine-protein kinase pim-3 (Homo sapiens, UniProt Q86V86). Put plainly: Binding affinity to PIM3 assessed as change in thermal denaturation at 10 uM by thermal stability shift assay. Put shortly: as §1
Test [7] has as its target Serine/threonine-protein kinase PLK1 (Homo sapiens) (UniProt P53350). The test can be described thus: Binding affinity to PLK1 assessed as change in thermal denaturation at 10 uM by thermal stability shift assay. In a few lines: as §1
The target in test [8] is Protein kinase C gamma type (Homo sapiens) (UniProt P05129). Put plainly: Binding affinity to PKCgamma assessed as change in thermal denaturation at 10 uM by thermal stability shift assay. Put shortly: as §1
In test [9] the target is T3, Serine/threonine-protein kinase 17A (Homo sapiens) (UniProt Q9UEE5).
T3 sequence (whole entry): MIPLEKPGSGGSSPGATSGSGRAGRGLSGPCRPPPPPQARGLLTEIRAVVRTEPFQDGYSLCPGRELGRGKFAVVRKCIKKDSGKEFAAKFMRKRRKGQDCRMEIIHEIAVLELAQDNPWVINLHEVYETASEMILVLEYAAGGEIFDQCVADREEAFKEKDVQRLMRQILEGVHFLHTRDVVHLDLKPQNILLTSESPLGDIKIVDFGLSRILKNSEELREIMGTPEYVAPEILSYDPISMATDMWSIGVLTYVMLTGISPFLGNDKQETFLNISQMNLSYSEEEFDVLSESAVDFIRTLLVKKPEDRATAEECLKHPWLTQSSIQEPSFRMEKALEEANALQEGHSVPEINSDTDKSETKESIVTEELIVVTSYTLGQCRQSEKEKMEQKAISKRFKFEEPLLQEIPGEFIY
Put plainly: Binding affinity to DRAK1 assessed as change in thermal denaturation at 10 uM by thermal stability shift assay. In a few lines: as §1

Test [10] has as its target T4, Serine/threonine-protein kinase 17B (Homo sapiens) (UniProt O94768).
T4 sequence (whole entry): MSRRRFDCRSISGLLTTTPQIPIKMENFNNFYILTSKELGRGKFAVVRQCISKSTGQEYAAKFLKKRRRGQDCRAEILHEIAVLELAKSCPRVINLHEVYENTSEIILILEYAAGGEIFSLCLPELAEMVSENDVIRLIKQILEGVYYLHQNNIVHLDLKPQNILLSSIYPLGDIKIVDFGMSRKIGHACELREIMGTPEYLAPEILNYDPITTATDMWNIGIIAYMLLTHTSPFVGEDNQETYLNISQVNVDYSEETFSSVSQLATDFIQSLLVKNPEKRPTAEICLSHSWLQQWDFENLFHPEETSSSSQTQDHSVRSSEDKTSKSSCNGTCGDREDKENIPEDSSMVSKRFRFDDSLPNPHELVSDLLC
Put plainly: Binding affinity to DRAK2 assessed as change in thermal denaturation at 10 uM by thermal stability shift assay. Put shortly:
as §1

Test [11] has as its target Serine/threonine-protein kinase 33 (Homo sapiens) (UniProt Q9BYT3). The test can be described thus: Binding affinity to STK33 assessed as change in thermal denaturation at 10 uM by thermal stability shift assay. In a few lines:
as §1

In test [12] the target is AP2-associated protein kinase 1 (Homo sapiens) (UniProt Q2M2I8). Put plainly: Binding affinity to AAK1 assessed as change in thermal denaturation at 10 uM by thermal stability shift assay. In a few lines: as §1
Test [13] has as its target Dual specificity protein kinase CLK4 (Homo sapiens) (UniProt Q9HAZ1). The test can be described thus: Binding affinity to CLK4 assessed as change in thermal denaturation at 10 uM by thermal stability shift assay. In a few lines: as §1
For test [14], the target named is Death-associated protein kinase 3 (Homo sapiens) (UniProt O43293). Put plainly: Binding affinity to N-terminus His6-tagged DAPK3 expressed in Escherichia coli BL21 (DE3) cells coexpressing pCOEX assessed as change in thermal denaturation at 10 uM by thermal stability shift assay. Put shortly:
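DAPK3 was expressed in E. coli grown in TB with kanamycin and chloramphenicol at 37 °C, cooled to 25 °C, and induced with 0.5 mM IPTG. Binding was read as thermal-shift ΔTm in °C.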

Glycogen synthase kinase-3 beta (Homo sapiens), sequence (P49841 whole entry, looked up): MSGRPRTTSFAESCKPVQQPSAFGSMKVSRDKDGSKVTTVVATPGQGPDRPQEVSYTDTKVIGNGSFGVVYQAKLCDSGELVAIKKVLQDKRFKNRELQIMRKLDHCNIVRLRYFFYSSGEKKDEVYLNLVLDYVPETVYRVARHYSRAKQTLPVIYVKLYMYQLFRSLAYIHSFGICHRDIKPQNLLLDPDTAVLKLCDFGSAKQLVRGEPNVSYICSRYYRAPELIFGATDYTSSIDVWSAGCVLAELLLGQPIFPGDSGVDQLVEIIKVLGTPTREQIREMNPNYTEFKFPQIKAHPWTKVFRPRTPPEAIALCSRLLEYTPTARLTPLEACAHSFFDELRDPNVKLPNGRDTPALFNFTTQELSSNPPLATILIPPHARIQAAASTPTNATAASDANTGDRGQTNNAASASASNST
Serine/threonine-protein kinase 33 (Homo sapiens), sequence (Q9BYT3 whole entry, looked up): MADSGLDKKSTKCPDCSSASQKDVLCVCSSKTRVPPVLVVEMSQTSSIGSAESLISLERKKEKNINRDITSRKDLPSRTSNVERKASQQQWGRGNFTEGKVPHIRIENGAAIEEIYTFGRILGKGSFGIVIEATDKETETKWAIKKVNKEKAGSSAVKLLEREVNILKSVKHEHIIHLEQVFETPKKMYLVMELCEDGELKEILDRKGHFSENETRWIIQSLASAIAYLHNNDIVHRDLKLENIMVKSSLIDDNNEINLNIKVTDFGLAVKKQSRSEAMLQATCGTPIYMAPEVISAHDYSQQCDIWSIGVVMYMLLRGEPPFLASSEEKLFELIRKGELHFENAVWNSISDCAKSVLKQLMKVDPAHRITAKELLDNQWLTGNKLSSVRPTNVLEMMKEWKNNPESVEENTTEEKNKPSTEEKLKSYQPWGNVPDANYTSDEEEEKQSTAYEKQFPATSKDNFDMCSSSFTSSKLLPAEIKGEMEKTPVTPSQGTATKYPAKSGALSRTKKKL
Serine/threonine-protein kinase pim-2, sequence (Q9P1W9 whole entry, looked up): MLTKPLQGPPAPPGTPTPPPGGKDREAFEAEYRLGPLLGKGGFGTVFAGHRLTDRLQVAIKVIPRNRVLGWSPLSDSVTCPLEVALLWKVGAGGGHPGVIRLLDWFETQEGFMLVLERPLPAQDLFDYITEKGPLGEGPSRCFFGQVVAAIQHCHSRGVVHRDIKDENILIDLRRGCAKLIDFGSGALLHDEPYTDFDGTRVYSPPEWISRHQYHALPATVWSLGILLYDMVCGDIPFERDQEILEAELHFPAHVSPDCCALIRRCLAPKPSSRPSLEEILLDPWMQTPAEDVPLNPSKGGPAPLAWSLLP
Serine/threonine-protein kinase pim-1, sequence (P11309 whole entry, looked up): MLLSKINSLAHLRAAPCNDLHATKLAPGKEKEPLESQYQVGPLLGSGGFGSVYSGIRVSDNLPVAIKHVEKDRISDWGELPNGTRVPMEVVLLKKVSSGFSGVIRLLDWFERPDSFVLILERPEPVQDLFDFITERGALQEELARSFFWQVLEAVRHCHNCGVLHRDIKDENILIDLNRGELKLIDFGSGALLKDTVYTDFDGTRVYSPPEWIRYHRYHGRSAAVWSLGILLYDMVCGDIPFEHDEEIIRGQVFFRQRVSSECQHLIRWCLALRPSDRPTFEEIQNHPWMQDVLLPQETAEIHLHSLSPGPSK
Death-associated protein kinase 3 (Homo sapiens), sequence (O43293 whole entry, looked up): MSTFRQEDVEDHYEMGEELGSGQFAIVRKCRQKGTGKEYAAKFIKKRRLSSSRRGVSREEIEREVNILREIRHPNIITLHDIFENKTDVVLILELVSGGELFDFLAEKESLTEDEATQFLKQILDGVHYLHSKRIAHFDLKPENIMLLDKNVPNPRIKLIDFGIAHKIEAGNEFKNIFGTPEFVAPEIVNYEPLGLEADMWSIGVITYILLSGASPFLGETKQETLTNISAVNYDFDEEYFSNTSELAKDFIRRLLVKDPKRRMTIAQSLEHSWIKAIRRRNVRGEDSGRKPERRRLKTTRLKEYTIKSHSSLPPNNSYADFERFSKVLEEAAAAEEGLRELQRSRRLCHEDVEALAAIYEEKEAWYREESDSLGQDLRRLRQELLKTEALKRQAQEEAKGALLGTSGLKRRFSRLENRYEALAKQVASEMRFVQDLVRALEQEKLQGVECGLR
Serine/threonine-protein kinase PLK1 (Homo sapiens), sequence (P53350 whole entry): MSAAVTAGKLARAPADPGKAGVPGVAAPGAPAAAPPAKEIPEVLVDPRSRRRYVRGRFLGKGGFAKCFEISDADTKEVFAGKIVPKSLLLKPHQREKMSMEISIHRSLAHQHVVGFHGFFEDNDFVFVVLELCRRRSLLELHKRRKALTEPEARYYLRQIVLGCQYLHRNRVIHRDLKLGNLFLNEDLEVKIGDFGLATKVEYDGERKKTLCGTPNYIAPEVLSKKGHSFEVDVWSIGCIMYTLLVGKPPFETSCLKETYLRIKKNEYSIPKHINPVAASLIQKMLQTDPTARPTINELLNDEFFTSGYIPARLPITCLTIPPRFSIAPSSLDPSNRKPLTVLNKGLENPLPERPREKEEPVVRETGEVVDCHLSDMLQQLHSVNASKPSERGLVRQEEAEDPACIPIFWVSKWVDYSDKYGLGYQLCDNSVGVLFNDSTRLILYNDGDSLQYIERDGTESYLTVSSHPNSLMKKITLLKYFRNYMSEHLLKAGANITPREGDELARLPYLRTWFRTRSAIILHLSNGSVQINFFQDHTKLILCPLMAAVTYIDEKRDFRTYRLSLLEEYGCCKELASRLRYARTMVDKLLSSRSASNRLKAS
Dual specificity protein kinase CLK4 (Homo sapiens), sequence (Q9HAZ1 whole entry, looked up): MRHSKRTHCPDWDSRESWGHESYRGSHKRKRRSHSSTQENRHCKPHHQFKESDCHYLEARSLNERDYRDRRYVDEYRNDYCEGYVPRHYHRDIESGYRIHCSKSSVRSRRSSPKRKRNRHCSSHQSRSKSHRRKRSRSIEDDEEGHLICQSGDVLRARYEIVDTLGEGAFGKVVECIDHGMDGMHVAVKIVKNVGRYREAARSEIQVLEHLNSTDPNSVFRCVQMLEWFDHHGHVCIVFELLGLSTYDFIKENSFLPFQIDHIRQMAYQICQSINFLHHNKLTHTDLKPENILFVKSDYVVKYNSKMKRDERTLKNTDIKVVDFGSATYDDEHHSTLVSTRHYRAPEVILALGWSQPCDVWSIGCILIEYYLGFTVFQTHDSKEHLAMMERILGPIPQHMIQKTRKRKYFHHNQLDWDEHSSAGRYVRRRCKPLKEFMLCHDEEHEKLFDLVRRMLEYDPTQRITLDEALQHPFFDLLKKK

With `Cn1c2c(c3ccccc31)C(C#N)C(C)(C)NC2=O` (centres undefined), the ΔTm in [1] was 0.5 °C; in [2] it was 1.8 °C; in [3], 1.7 °C; in test [4], 0.9 °C; in test [5] it was -0.2 °C; in [6], 1.3 °C. Moreover, the ΔTm in test [7] was found to be 3.2 °C; in test [8] it was 0.4 °C; in test [9], 0.5 °C; in [10] it was 0.3 °C; in test [11], 1 °C; in test [12], 0.6 °C. The results for the ΔTm in test [13] and in test [14] were 1.4 °C and 0.6 °C, respectively.
